# Experimental data reported in ChEMBL document CHEMBL2384924, “Antagonists for the orphan G-protein-coupled receptor GPR55 based on a coumarin scaffold” (J Med Chem, 2013).
# pIC50, pKi: −log10 of the molar value. The source made the active and inactive calls.
# Target: T1, G-protein coupled receptor 55 (Homo sapiens, UniProt Q9Y2T6)
# Assay: Antagonist activity at human GPR55 transfected in CHO cells assessed as inhibition of LPI-induced beta-arrestin recruitment at 10 uM incubated 60 mins prior to LPI addition by beta-arrestin translocation assay
# Type: cell-based
# Set-up: scale not given: the % may be the effect or the level left
# Conditions: not given
# Summary of the method: (§1)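 CHO cells stably expressing human GPR55 were seeded at 20,000 cells/well for 24 h at 37°C. Compound in PBS/10% DMSO/0.1% BSA was added 60 min before 1 µM LPI. Galacton-Star/Emerald-II/lysis buffer (pH 8) was applied for 60 min at RT, with luminescence read-out. Screening was at 10 µM (% inhibition). IC50 was measured where inhibition exceeded 60%. Three independent experiments in duplicate.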
# T1 sequence (Q9Y2T6 whole entry): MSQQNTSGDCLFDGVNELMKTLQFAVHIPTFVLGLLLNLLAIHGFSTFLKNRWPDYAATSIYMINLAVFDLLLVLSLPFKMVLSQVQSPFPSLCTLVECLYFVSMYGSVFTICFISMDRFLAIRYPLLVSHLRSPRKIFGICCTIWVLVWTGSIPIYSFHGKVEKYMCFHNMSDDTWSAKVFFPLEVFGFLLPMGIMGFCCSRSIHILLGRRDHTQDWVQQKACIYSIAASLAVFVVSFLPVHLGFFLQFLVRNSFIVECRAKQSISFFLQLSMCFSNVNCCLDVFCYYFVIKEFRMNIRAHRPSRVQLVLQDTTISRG
row,SMILES,Activity [%]
1,CCCCC1(c2cc(OC)c3cc(Cc4ccccc4OC)c(=O)oc3c2)CCCCC1,44
2,CCCCC1(c2cc(OC)c3cc(Cc4ccccc4OC)c(=O)oc3c2)CCCC1,30

# Target: T2, Cannabinoid receptor 2 (Homo sapiens, UniProt P34972)
# T2 sequence (P34972 whole entry): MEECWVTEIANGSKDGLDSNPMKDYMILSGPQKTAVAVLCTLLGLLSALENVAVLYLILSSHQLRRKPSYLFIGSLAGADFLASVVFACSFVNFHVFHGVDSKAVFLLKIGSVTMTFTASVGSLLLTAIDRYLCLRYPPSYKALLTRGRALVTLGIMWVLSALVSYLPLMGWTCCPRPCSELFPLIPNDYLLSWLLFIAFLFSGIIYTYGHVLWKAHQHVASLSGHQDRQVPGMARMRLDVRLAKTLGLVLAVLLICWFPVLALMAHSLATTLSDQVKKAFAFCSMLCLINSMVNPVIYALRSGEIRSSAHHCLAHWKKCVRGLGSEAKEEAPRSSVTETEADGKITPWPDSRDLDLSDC
# Assay: Displacement of [3H]-CP55,940 from human CB2 receptor transfected in CHOK1 cells at 10 uM
# Type: cell-based
# Conditions: CHO-K1
# Summary of the method: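 Competition binding used membranes from CHO cells stably expressing human CB2 (1 µg protein per vial) and [3H]CP55,940 at 0.1 nM final. Compound stocks were in DMSO (2.5% final). Compound was tested at 10 µM as % inhibition of radioligand binding. Three independent experiments in duplicate.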
row,SMILES,Activity [%]
1,Cc1cc2c(C(C)C)ccc(C)c2oc1=O,0
2,CCCCC1(c2cc(OC)c3cc(Cc4ccccc4OC)c(=O)oc3c2)CCCCC1,45
3,Cc1ccc(C(C)C)c2cc(Cc3ccccc3)c(=O)oc12,24
4,Cc1ccc(C(C)C)c2cc(Cc3ccccc3O)c(=O)oc12,24

# Target: T3, N-arachidonyl glycine receptor (Homo sapiens) (UniProt Q14330)
# T3 sequence (whole entry): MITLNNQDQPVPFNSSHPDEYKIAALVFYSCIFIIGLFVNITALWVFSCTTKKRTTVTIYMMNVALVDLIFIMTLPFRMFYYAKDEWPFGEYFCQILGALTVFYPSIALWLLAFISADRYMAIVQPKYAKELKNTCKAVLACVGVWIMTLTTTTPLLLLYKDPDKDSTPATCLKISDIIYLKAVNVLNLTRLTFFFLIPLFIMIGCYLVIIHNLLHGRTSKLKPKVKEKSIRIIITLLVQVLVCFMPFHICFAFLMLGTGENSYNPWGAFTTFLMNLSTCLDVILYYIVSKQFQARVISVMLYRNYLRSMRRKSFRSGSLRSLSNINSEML
# Assay: Antagonist activity at human GPR18 transfected in CHO cells assessed as delta9-THC-induced beta-arrestin recruitment at 10 uM incubated 60 mins prior to delta9-THC addition by beta-arrestin translocation assay
# Type: cell-based
# Set-up: scale not given: the % may be the effect or the level left
# Conditions: not given
# Summary of the method: (§2)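 CHO cells stably expressing human GPR18 were seeded at 20,000 cells/well for 24 h at 37°C. Compound in PBS/10% DMSO/0.1% BSA was added 60 min before the GPR18 agonist 3 at 10 µM. The supplier's detection reagent was used, and luminescence was read after 60 min at RT. Screening was at 10 µM (% inhibition); IC50 from concentration-inhibition curves. Three independent experiments in duplicate.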
row,SMILES,Activity [%]
1,COc1c(C)c(C)c2oc(=O)c(Cc3ccccc3)cc2c1C,46
2,COc1cc(C)cc2oc(=O)c(Cc3ccccc3)cc12,24
3,CCCCCc1cc(OC)c2cc(Cc3ccccc3C)c(=O)oc2c1,34
4,Cc1cc2c(C(C)C)ccc(C)c2oc1=O,11
5,CCCCC1(c2cc(OC)c3cc(Cc4ccccc4OC)c(=O)oc3c2)CCCCC1,33
6,Cc1ccc(C(C)C)c2cc(Cc3ccccc3)c(=O)oc12,12
7,Cc1ccc(C(C)C)c2cc(Cc3ccccc3O)c(=O)oc12,32
8,CCCCC1(c2cc(OC)c3cc(Cc4ccccc4OC)c(=O)oc3c2)CCCC1,25

# Target: T4, Cannabinoid receptor 1 (Homo sapiens, UniProt P21554)
# T4 sequence (P21554 whole entry): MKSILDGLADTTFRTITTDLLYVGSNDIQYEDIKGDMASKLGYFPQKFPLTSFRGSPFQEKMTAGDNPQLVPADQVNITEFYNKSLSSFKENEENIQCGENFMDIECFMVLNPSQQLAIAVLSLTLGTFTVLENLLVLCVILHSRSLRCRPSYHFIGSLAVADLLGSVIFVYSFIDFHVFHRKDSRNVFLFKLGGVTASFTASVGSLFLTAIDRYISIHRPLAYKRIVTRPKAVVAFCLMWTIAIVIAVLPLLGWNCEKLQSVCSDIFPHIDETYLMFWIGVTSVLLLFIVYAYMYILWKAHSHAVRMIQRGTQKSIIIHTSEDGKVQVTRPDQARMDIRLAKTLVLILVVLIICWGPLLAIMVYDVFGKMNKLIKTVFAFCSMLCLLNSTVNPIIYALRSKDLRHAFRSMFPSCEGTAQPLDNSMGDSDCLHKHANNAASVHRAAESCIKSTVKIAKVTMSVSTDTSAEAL
# Assay: Antagonist activity at human CB1 receptor expressed in CHOK1 cells assessed as inhibition of forskolin-stimulated cAMP level at 10 uM
# Type: functional, cell-based
# Conditions: CHO-K1
row,SMILES,inhibition
1,CCCCCc1cc(OC)c2cc(Cc3ccccc3C)c(=O)oc2c1,Active

# Target: T4, Cannabinoid receptor 1
# Assay: Displacement of [3H]-CP55,940 from human CB1 receptor transfected in CHOK1 cells at 10 uM
# Type: cell-based
# Conditions: CHO-K1
# Summary of the method: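 Human CB1 from membrane preparations of stably transfected CHO cells, 25 µg protein per vial. Competition with [3H]CP55,940 at 0.1 nM final, with test compound at 10 µM, read as % inhibition of radioligand binding. Final DMSO 2.5%. Three independent experiments in duplicate.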
row,SMILES,Activity [%]
1,COc1c(C)c(C)c2oc(=O)c(Cc3ccccc3)cc2c1C,42
2,COc1cc(C)cc2oc(=O)c(Cc3ccccc3)cc12,45
3,Cc1cc2c(C(C)C)ccc(C)c2oc1=O,26
4,CCCCC1(c2cc(OC)c3cc(Cc4ccccc4OC)c(=O)oc3c2)CCCCC1,42
5,Cc1ccc(C(C)C)c2cc(Cc3ccccc3)c(=O)oc12,24
6,Cc1ccc(C(C)C)c2cc(Cc3ccccc3O)c(=O)oc12,31

# Target: T1, G-protein coupled receptor 55
# Assay: Agonist activity at human GPR55 transfected in CHO cells at 10 uM after 90 mins by beta-arrestin translocation assay
# Type: cell-based
# Conditions: not given
# Summary of the method: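 CHO cells stably expressing human GPR55 (β-galactosidase fragment complementation) were seeded at 20,000 cells/well in Opti-MEM with 2% FCS for 24 h at 37°C. Compound was diluted in PBS with 10% DMSO and 0.1% BSA, screened at 10 µM and incubated 90 min at 37°C. Galacton-Star/Emerald-II/lysis buffer (1:5:19) was added for 60 min at RT, then luminescence was read. Response is relative to 1 µM LPI (100%).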
row,SMILES,Activity
1,COc1c(C)c(C)c2oc(=O)c(Cc3ccccc3)cc2c1C,inactive
2,COc1cc(C)cc2oc(=O)c(Cc3ccccc3)cc12,inactive
3,CCCCCc1cc(OC)c2cc(Cc3ccccc3C)c(=O)oc2c1,inactive
4,Cc1cc2c(C(C)C)ccc(C)c2oc1=O,inactive
5,CCCCC1(c2cc(OC)c3cc(Cc4ccccc4OC)c(=O)oc3c2)CCCCC1,inactive
6,Cc1ccc(C(C)C)c2cc(Cc3ccccc3)c(=O)oc12,inactive
7,Cc1ccc(C(C)C)c2cc(Cc3ccccc3O)c(=O)oc12,inactive
8,CCCCC1(c2cc(OC)c3cc(Cc4ccccc4OC)c(=O)oc3c2)CCCC1,inactive

# Target: T2, Cannabinoid receptor 2
# Assay: Displacement of [3H]-CP55,940 from human CB2 receptor transfected in CHOK1 cells
# Type: cell-based, CHO-K1
# Conditions: not given
# Summary of the method: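 CHO cells stably expressing human CB2 supplied the membranes, 1 µg protein per vial. Compounds were screened at 10 µM, and full competition curves were run where inhibition was about 50% or more. Three independent experiments in duplicate.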
row,SMILES,pKi
1,COc1c(C)c(C)c2oc(=O)c(Cc3ccccc3)cc2c1C,5.75
2,COc1cc(C)cc2oc(=O)c(Cc3ccccc3)cc12,≤ 5.00
3,Cc1cc2c(C(C)C)ccc(C)c2oc1=O,< 5.00
4,CCCCC1(c2cc(OC)c3cc(Cc4ccccc4OC)c(=O)oc3c2)CCCCC1,≤ 5.00
5,Cc1ccc(C(C)C)c2cc(Cc3ccccc3)c(=O)oc12,< 5.00

# Target: T4, Cannabinoid receptor 1
# Assay: Displacement of [3H]-CP55,940 from human CB1 receptor transfected in CHOK1 cells
# Type: cell-based, CHO-K1
# Conditions: not given
row,SMILES,pKi
1,COc1c(C)c(C)c2oc(=O)c(Cc3ccccc3)cc2c1C,≤ 5.00
2,COc1cc(C)cc2oc(=O)c(Cc3ccccc3)cc12,≤ 5.00
3,Cc1cc2c(C(C)C)ccc(C)c2oc1=O,< 5.00
4,CCCCC1(c2cc(OC)c3cc(Cc4ccccc4OC)c(=O)oc3c2)CCCCC1,≤ 5.00
5,Cc1ccc(C(C)C)c2cc(Cc3ccccc3)c(=O)oc12,< 5.00

# Target: T2, Cannabinoid receptor 2
# Assay: Agonist activity at human CB2 receptor expressed in CHOK1 cells assessed as […] of forskolin-stimulated cAMP level at 10 uM
# Type: functional, cell-based
# Conditions: CHO-K1
row,SMILES,Activity
1,CCCCCc1cc(OC)c2cc(Cc3ccccc3C)c(=O)oc2c1,Active

# Target: T1, G-protein coupled receptor 55
# Assay: Antagonist activity at human GPR55 transfected in CHO cells assessed as inhibition of LPI-induced beta-arrestin recruitment incubated 60 mins prior to LPI addition by beta-arrestin translocation assay
# Type: cell-based
# Conditions: not given
# Summary of the method: as §1
row,SMILES,pIC50
1,COc1c(C)c(C)c2oc(=O)c(Cc3ccccc3)cc2c1C,4.89
2,COc1cc(C)cc2oc(=O)c(Cc3ccccc3)cc12,5.17
3,CCCCCc1cc(OC)c2cc(Cc3ccccc3C)c(=O)oc2c1,5.29
4,Cc1cc2c(C(C)C)ccc(C)c2oc1=O,5.46
5,CCCCC1(c2cc(OC)c3cc(Cc4ccccc4OC)c(=O)oc3c2)CCCCC1,< 5.00
6,Cc1ccc(C(C)C)c2cc(Cc3ccccc3)c(=O)oc12,5.27
7,Cc1ccc(C(C)C)c2cc(Cc3ccccc3O)c(=O)oc12,5.75
8,CCCCC1(c2cc(OC)c3cc(Cc4ccccc4OC)c(=O)oc3c2)CCCC1,< 5.00

# Target: T5, N-arachidonyl glycine receptor (Homo sapiens, UniProt Q14330)
# T5 sequence (Q14330 whole entry): T3 sequence (whole entry)
# Assay: Antagonist activity at human GPR18 transfected in CHO cells assessed as delta9-THC-induced beta-arrestin recruitment incubated 60 mins prior to delta9-THC addition by beta-arrestin translocation assay
# Type: cell-based
# Conditions: not given
# Summary of the method: as §2
row,SMILES,pIC50
1,COc1c(C)c(C)c2oc(=O)c(Cc3ccccc3)cc2c1C,≤ 5.00
2,COc1cc(C)cc2oc(=O)c(Cc3ccccc3)cc12,< 5.00
3,CCCCCc1cc(OC)c2cc(Cc3ccccc3C)c(=O)oc2c1,< 5.00
4,Cc1cc2c(C(C)C)ccc(C)c2oc1=O,< 5.00
5,CCCCC1(c2cc(OC)c3cc(Cc4ccccc4OC)c(=O)oc3c2)CCCCC1,< 5.00
6,Cc1ccc(C(C)C)c2cc(Cc3ccccc3)c(=O)oc12,< 5.00
7,Cc1ccc(C(C)C)c2cc(Cc3ccccc3O)c(=O)oc12,< 5.00
8,CCCCC1(c2cc(OC)c3cc(Cc4ccccc4OC)c(=O)oc3c2)CCCC1,< 5.00
